Measurements taken from ChEMBL document CHEMBL1124904, “7-Oxabicyclo[2.2.1]heptyl carboxylic acids as thromboxane A2 antagonists: aza omega-chain analogues” (J Med Chem, 1990).

Key:
[1] = species on record: Homo sapiens; test: Evaluated for its specificity to inhibit the aggregation of human platelets induced by Epinephrine(2 degree phase) at concentration of 10 uM; format: functional; conditions: read-out: I50
Outline: (§1)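 Human platelet aggregation with agonist ADP 20 μM, collagen 10 or 20 μg/mL, or epinephrine 10 μM (primary and secondary phases scored separately); I50 reported.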

[2] = test system: Cavia porcellus; test: Evaluated for the percent inhibition of arachidonate-induced dynamic compliance at 60 min after dosing (0.1 mg/kg iv) in anesthetized guinea pig.; format: functional
Outline: (§2)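 Anesthetized guinea pig dosed iv with antagonist at 0.1 mg/kg (some at 1.0 mg/kg). Arachidonic acid 0.5 mg/kg iv given as challenge 3 or 60 min later. Airway resistance, dynamic compliance and blood pressure recorded; percent inhibition of each response.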

[3] = species on record: Bos taurus; test: Evaluated for its specificity by inhibition of 6-keto-PGF1-alpha and PGH-2 (substrate) biosynthesis, enzyme source is Bovine Aorta; format: functional
Outline: (§3)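 Microsomal enzyme preparations from human platelet, bovine seminal vesicles or bovine aorta, given arachidonic acid or PGH2 as substrate. Products measured: TxB2, PGE2 or 6-keto-PGF1α. IC50 reported.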

[4] = test system: Cavia porcellus; test: Evaluated for the percent inhibition of arachidonate-induced hypertension resulting in decreases in blood pressure at 3 min after dosing (0.1 mg/kg iv) in anesthetized guinea pig.; format: functional; outline: as §2
[5] = species on record: Homo sapiens; test: Ability to inhibit platelet aggregation of human platelet-rich plasma (PRP) induced by 800 uM of AA-IPA (arachidonic acid); format: functional; conditions: Homo sapiens, Plasma; read-out: I50
Outline: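 Human platelet-rich plasma; aggregation triggered by arachidonic acid at 800 μM. Test acids were also checked against ADP (20 μM)-induced aggregation. I50 taken as the concentration inhibiting aggregation.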

[6] = species on record: Homo sapiens; test: Evaluated for its specificity to inhibit the aggregation of human platelets induced by ADP at concentration of 20 uM; format: functional; conditions: read-out: I50; outline: as §1
[7] = species on record: Rattus norvegicus; test: Evaluated for its potency Rat aorta (RA) strips in the presence of increasing concentrations; format: functional
Outline: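 Rat aortic strips contracted by U-46,619 in cumulative dose-response curves, repeated with increasing antagonist concentrations; Kb from analysis of the rightward shift.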

[8] = test system: Cavia porcellus; test: Evaluated for the percent inhibition of arachidonate-induced hypertension resulting in decreases in blood pressure at 60 min after dosing (0.1 mg/kg iv) in anesthetized guinea pig.; format: functional; outline: as §2
[9] = species on record: Homo sapiens; test: Evaluated for its specificity to inhibit the aggregation of human platelets induced by U-46,619 at concentration of 5 uM; format: functional; conditions: read-out: I50
Outline: (§4)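 Human PRP aggregation induced by U-46,619 (11,9-epoxymethano-PGH2, stable PGH2/TxA2 mimic) at 5 or 10 μM; I50 reported. Values are single determinations unless otherwise noted.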

[10] = species on record: Bos taurus; test: Evaluated for its specificity by inhibition of PGE-2 and arachidonic acid (substrate) biosynthesis, enzyme source is Bovine seminal Vesicles; format: functional; outline: as §3
[11] = species on record: Homo sapiens; test: Evaluated for its specificity to inhibit the aggregation of human platelets induced by Epinephrine(1 degree phase) at concentration of 10 uM; format: functional; conditions: read-out: I50; outline: as §1
[12] = species on record: Homo sapiens; test: Evaluated for its specificity by inhibition of TXB2 and PGH-2 (substrate) biosynthesis, enzyme source is human platelets.; format: functional; outline: as §3
[13] = test system: Cavia porcellus; test: Evaluated for the percent inhibition of arachidonate-induced air-way resistance at 60 min after dosing (0.1 mg/kg iv) in anesthetized guinea pig.; format: functional; outline: as §2
[14] = species on record: Homo sapiens; test: Evaluated for its specificity by inhibition of PGE-2 and arachidonic acid (substrate) biosynthesis, enzyme source is human platelets.; format: functional; outline: as §3
[15] = species on record: Homo sapiens; test: Evaluated for ability to inhibit platelet aggregation of human platelet-rich plasma (PRP) induced by 11.9-epoxymethano-PGH2.; format: functional; conditions: Homo sapiens, Plasma; read-out: I50; outline: as §4
[16] = species on record: Homo sapiens; test: Evaluated for its specificity to inhibit the aggregation of human platelets induced by Collagen at concentration of 20 ug/mL; format: functional; conditions: read-out: I50; outline: as §1
[17] = species on record: Homo sapiens; test: Evaluated for its specificity by inhibition of TXB2 and arachidonic acid (substrate) biosynthesis, enzyme source is human platelets.; format: functional; conditions: read-out: I50; outline: as §3
[18] = species on record: Homo sapiens; test: Evaluated for its specificity by inhibition of PGE-2 and PGH-2 (substrate) biosynthesis, enzyme source is human platelets.; format: functional; outline: as §3
[19] = species on record: Homo sapiens; test: Evaluated for its specificity to inhibit the aggregation of human platelets induced by U-46,619 at concentration of 10 uM; format: functional; conditions: read-out: I50; outline: as §4
[20] = species on record: Homo sapiens; test: Evaluated for its specificity to inhibit the aggregation of human platelets induced by Collagen at concentration of 10 ug/mL; format: functional; conditions: read-out: I50; outline: as §1
[21] = target: T1, Thromboxane A2 receptor (Homo sapiens, UniProt P21731); test: Binding affinity was determined from the inhibition of [3H]-SQ 29,548 binding to Thromboxane A2 receptor in human platelet membranes.; format: cell membranes
T1 sequence (P21731 whole entry): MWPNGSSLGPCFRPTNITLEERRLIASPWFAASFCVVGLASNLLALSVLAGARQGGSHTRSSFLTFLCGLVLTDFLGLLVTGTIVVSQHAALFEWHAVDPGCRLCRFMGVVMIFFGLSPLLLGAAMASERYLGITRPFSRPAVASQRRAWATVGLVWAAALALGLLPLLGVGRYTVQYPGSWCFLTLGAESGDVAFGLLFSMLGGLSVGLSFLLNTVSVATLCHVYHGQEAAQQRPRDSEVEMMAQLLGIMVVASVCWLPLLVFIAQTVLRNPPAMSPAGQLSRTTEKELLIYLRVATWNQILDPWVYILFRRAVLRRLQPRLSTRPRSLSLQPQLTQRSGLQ
Outline: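 Radioligand binding to human platelet membranes with [5,6-3H2]-SQ 29,548 as tracer; Kd derived from inhibition of specific binding.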

[22] = species on record: Bos taurus; test: Evaluated for its specificity by inhibition of 6-keto-PGF1-alpha and arachidonic acid (substrate) biosynthesis, enzyme source is Bovine Aorta; format: functional; outline: as §3
[23] = species on record: Cavia porcellus; test: Evaluated for its potency in Guinea pig trachea (GPT) spirals in the presence of increasing concentrations; format: functional; conditions: Cavia porcellus, Trachea
Outline: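 Guinea pig tracheal spirals contracted by U-46,619 in cumulative dose-response curves, repeated with increasing antagonist concentrations; Kb from analysis of the rightward shift.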

[24] = test system: Cavia porcellus; test: Evaluated for the percent inhibition of arachidonate-induced air-way resistance at 3 min after dosing (0.1 mg/kg iv) in anesthetized guinea pig.; format: functional; outline: as §2
[25] = test system: Cavia porcellus; test: Evaluated for the percent inhibition of arachidonate-induced dynamic compliance at 3 min after dosing (0.1 mg/kg iv) in anesthetized guinea pig.; format: functional; outline: as §2

Compound: CCCCCCCC(=O)NCC(=O)NCC1C2CCC(O2)C1C/C=C/CCCC(=O)O (single isomer, unassigned; (-))
- IC50 [1]: 0.04 µM
- Inhibition [2]: 22%
- IC50 [3]: > 1000 µM
- Inhibition [4]: 195%
- IC50 [5]: 0.18 µM
- IC50 [6]: > 1000 µM
- Kb [7]: 0.0088 µM
- Inhibition [8]: 90%
- IC50 [9]: 0.22 µM
- IC50 [10]: > 1000 µM
- IC50 [11]: > 1000 µM
- IC50 [12]: > 1000 µM
- Inhibition [13]: 23%
- IC50 [14]: > 1000 µM
- IC50 [15]: 0.24 µM
- IC50 [16]: 0.56 µM
- IC50 [17]: > 1000 µM
- IC50 [18]: > 1000 µM
- IC50 [19]: 0.24 µM
- IC50 [20]: 0.19 µM
- Kd [21]: 0.0496 µM
- IC50 [22]: > 1000 µM
- Kb [23]: 0.003 µM
- Inhibition [24]: 96%
- Inhibition [25]: 86%
